Experiment [1] deals with T1, Cytosolic phospholipase A2 (Homo sapiens) (UniProt P47712).
T1 sequence (whole entry): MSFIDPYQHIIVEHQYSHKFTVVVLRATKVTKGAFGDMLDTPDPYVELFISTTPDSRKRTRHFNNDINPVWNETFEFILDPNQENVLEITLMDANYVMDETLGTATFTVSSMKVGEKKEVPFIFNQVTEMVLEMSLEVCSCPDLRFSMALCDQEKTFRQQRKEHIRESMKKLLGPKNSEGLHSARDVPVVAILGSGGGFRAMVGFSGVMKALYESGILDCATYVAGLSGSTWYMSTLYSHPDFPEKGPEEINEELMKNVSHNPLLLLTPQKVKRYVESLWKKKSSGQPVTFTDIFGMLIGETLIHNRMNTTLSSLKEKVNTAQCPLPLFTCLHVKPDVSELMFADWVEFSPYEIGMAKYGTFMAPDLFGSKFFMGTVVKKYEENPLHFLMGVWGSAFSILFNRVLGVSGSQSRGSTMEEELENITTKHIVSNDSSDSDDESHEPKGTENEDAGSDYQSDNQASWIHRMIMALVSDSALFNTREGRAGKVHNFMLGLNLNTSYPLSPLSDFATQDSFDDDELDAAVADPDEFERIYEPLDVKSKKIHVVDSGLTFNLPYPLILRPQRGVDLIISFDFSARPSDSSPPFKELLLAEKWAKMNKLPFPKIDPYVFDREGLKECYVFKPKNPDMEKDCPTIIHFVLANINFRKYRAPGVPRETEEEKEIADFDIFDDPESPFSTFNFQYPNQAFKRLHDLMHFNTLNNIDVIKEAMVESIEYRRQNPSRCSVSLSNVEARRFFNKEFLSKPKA
Put plainly: Inhibition of cPLA2 assessed as residual activity at 10 uM after 5 mins.

For experiment [2], the target named is T2, Polyunsaturated fatty acid lipoxygenase ALOX15 (Homo sapiens) (UniProt P16050).
T2 sequence (whole entry): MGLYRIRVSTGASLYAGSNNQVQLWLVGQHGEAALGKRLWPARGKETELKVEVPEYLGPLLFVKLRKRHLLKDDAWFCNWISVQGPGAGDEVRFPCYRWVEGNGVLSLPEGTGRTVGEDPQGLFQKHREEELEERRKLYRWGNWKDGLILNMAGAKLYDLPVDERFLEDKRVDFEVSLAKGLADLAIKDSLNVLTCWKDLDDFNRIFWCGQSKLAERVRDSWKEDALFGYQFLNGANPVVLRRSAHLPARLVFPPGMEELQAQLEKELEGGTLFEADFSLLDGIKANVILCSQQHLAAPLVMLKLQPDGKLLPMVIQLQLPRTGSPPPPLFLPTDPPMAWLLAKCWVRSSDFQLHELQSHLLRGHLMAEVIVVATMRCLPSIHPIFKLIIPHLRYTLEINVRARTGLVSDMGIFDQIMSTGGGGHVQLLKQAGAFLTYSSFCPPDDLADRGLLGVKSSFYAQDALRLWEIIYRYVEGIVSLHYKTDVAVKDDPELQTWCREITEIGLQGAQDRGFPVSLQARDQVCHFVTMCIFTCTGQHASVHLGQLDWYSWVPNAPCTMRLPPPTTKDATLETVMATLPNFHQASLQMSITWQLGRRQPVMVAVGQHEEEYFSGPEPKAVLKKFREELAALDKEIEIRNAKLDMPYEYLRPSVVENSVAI
The experiment can be described thus: Inhibition of 15-lipoxygenase in A23187-stimulated human PMNL assessed as reduction of 15(S)-H(P)ETE formation up to 10 uM preincubated 15 mins by RP-HPLC analysis in presence of exogenous arachidonic acid. In short, it runs like this: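 Freshly isolated human PMNL (5 × 10⁶/ml PGC buffer: PBS pH 7.4, 1 mg/ml glucose, 1 mM CaCl₂) preincubated with compound 15 min at 37 °C. Stimulated with 2.5 µM A23187 plus exogenous AA for 10 min at 37 °C. Stopped with methanol, PGB₁ added as internal standard, lipoxygenase products analysed by HPLC. Mean of n = 3–5.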

Experiment [3] concerns the target T3, Prostaglandin G/H synthase 1 (Ovis aries) (UniProt P05979).
T3 sequence (whole entry): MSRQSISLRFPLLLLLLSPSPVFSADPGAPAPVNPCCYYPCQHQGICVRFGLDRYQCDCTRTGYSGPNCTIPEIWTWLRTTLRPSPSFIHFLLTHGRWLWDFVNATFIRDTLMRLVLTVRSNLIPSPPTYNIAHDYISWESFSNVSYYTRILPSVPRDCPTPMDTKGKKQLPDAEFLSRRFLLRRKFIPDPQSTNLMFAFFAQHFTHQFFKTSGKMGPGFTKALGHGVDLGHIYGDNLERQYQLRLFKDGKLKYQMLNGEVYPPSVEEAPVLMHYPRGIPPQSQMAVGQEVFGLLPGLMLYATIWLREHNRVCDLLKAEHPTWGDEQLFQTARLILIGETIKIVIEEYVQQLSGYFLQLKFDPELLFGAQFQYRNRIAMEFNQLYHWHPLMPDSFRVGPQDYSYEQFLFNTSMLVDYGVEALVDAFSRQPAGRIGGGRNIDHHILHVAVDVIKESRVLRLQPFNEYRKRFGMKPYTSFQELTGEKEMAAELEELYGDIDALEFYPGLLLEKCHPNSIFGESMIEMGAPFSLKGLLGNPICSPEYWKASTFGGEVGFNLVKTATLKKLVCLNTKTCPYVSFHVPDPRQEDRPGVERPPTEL
The experiment can be described thus: Inhibition of ovine COX1 assessed as residual activity at 10 uM after 5 mins. In short, it runs like this:
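Ovine COX-1 (50 units) or human recombinant COX-2 (20 units) in 1 ml 100 mM Tris pH 8 with 5 mM glutathione, 5 µM haemoglobin and 100 µM EDTA. Preincubated with 10 µM compound 5 min at 4 °C, warmed 60 s at 37 °C. Started with AA (5 µM for COX-1, 2 µM for COX-2), run 5 min at 37 °C. 12-HHT extracted and analysed by HPLC. n = 3.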

Molecules are shown by their SMILES. Activity calls are given as the source filed them. The rule behind the calls is not given here.

Take `CCCCC(Sc1ccc(OCCCOc2ccc(-c3ccccc3)cc2)cc1)C(=O)O` (stereo not drawn): the Activity is 106% in experiment [1] and 79.2% in experiment [3]. The inhibition entry in experiment [2] is “inactive”.
